ChEMBL document CHEMBL4715732, “4-Phenylureido/thioureido-substituted 2,2-dimethylchroman analogs of cromakalim bearing a bulky 'carbamate' moiety at the 6-position as potent inhibitors of glucose-sensitive insulin secretion” (Eur J Med Chem, 2016)

Key:
[1] = system: Aorta; assay: Myorelaxant activity in aortic rings isolated from Wistar rat assessed as reduction in KCl-induced contractions measured after 60 mins in presence of 80 mM KCl by force-displacement transducer; assay type: functional, tissue-based; conditions: 1 h, in the assay text read “30 mM KCl” for “80 mM KCl”
In short: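 Endothelium-free rat aorta rings were contracted with 30 mM or 80 mM K+, with 1 or 10 μM glibenclamide present for some 30 mM series. Agent was applied cumulatively. EC50 is the concentration giving 50% relaxation of the KCl-induced contraction, reported as mean ± SEM (n).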

[2] = Residual glucose-induced insulin secretion in Wistar rat pancreatic islets at 1 uM incubated for 90 mins in presence of 16.7 mM glucose by radioimmunological assay relative to control; conditions: Pancreatic islet, 1.5 h
[3] = Residual glucose-induced insulin secretion in Wistar rat pancreatic islets at 10 uM incubated for 90 mins in presence of 16.7 mM glucose by radioimmunological assay relative to control; conditions: Pancreatic islet, 1.5 h

Compound: CC(C)OC(=O)Nc1ccc2c(c1)C(NC(=S)Nc1ccc(C#N)cc1)CC(C)(C)O2 (stereo not given)
- EC50 [1]: 7.2 µM
- residual insulin secretion at 1 µM [2]: 86%
- residual insulin secretion at 10 µM [3]: 14.8%

Compound: CC(C)OC(=O)Nc1ccc2c(c1)C(NC(=O)Nc1cccc(C#N)c1)CC(C)(C)O2 (racemic)
- EC50 [1]: 12.1 µM
- residual insulin secretion at 1 µM [2]: 50.5%
- residual insulin secretion at 10 µM [3]: 12.7%

Compound: CC(C)(C)OC(=O)Nc1ccc2c(c1)C(NC(=O)Nc1ccc(Cl)cc1)CC(C)(C)O2 (racemic)
- EC50 [1]: 9.4 µM
- residual insulin secretion at 1 µM [2]: 86.1%
- residual insulin secretion at 10 µM [3]: 36.4%

Compound: CC(C)(C)OC(=O)Nc1ccc2c(c1)C(NC(=O)Nc1cccc(Cl)c1)CC(C)(C)O2 (racemic)
- EC50 [1]: 18.7 µM
- residual insulin secretion at 1 µM [2]: 86.4%
- residual insulin secretion at 10 µM [3]: 11%

Compound: CCOC(=O)Nc1ccc2c(c1)C(NC(=O)Nc1cccc(C#N)c1)CC(C)(C)O2 (racemic)
- EC50 [1]: 14.2 µM
- residual insulin secretion at 1 µM [2]: 81%
- residual insulin secretion at 10 µM [3]: 5.9%

Compound: CC(C)(C)OC(=O)Nc1ccc2c(c1)C(NC(=O)Nc1ccc(C#N)cc1)CC(C)(C)O2 (racemic)
- EC50 [1]: 6.5 µM
- residual insulin secretion at 1 µM [2]: 53.4%
- residual insulin secretion at 10 µM [3]: 5.8%

Compound: COC(=O)Nc1ccc2c(c1)C(NC(=O)Nc1cccc(C#N)c1)CC(C)(C)O2 (racemic)
- EC50 [1]: 16.9 µM
- residual insulin secretion at 1 µM [2]: 88.3%
- residual insulin secretion at 10 µM [3]: 9.4%

Compound: CCOC(=O)Nc1ccc2c(c1)C(NC(=S)Nc1cccc(Cl)c1)CC(C)(C)O2 (racemic)
- EC50 [1]: 22.7 µM
- residual insulin secretion at 1 µM [2]: 73.7%
- residual insulin secretion at 10 µM [3]: 21.5%

Compound: CC(C)OC(=O)Nc1ccc2c(c1)C(NC(=S)Nc1cccc(C#N)c1)CC(C)(C)O2 (racemic)
- EC50 [1]: 5.6 µM
- residual insulin secretion at 1 µM [2]: 79.3%
- residual insulin secretion at 10 µM [3]: 14.2%

Compound: COC(=O)Nc1ccc2c(c1)C(NC(=O)Nc1ccc(C#N)cc1)CC(C)(C)O2 (racemic)
- EC50 [1]: > 30 µM
- residual insulin secretion at 1 µM [2]: 89.7%
- residual insulin secretion at 10 µM [3]: 36.9%

Compound: COC(=O)Nc1ccc2c(c1)C(NC(=S)Nc1ccc(Cl)cc1)CC(C)(C)O2 (racemic)
- EC50 [1]: 24.4 µM
- residual insulin secretion at 1 µM [2]: 84.9%
- residual insulin secretion at 10 µM [3]: 22.8%

Compound: COC(=O)Nc1ccc2c(c1)C(NC(=O)Nc1ccc(Cl)cc1)CC(C)(C)O2 (racemic)
- EC50 [1]: > 30 µM
- residual insulin secretion at 1 µM [2]: 92.7%
- residual insulin secretion at 10 µM [3]: 53.7%

Compound: CCOC(=O)Nc1ccc2c(c1)C(NC(=O)Nc1ccc(C#N)cc1)CC(C)(C)O2 (racemic)
- EC50 [1]: > 30 µM
- residual insulin secretion at 1 µM [2]: 79.5%
- residual insulin secretion at 10 µM [3]: 17.4%

Compound: CCOC(=O)Nc1ccc2c(c1)C(NC(=S)Nc1ccc(Cl)cc1)CC(C)(C)O2 (racemic)
- EC50 [1]: 8.9 µM
- residual insulin secretion at 1 µM [2]: 78.4%
- residual insulin secretion at 10 µM [3]: 22%

Compound: COC(=O)Nc1ccc2c(c1)C(NC(=S)Nc1cccc(Cl)c1)CC(C)(C)O2 (racemic)
- EC50 [1]: 15.4 µM
- residual insulin secretion at 1 µM [2]: 84.2%
- residual insulin secretion at 10 µM [3]: 26.1%

Compound: CCOC(=O)Nc1ccc2c(c1)C(NC(=O)Nc1cccc(Cl)c1)CC(C)(C)O2 (racemic)
- EC50 [1]: 13.1 µM
- residual insulin secretion at 1 µM [2]: 82.8%
- residual insulin secretion at 10 µM [3]: 36.1%

Compound: CCOC(=O)Nc1ccc2c(c1)C(NC(=O)Nc1ccc(Cl)cc1)CC(C)(C)O2 (racemic)
- EC50 [1]: 21.2 µM
- residual insulin secretion at 1 µM [2]: 92.1%
- residual insulin secretion at 10 µM [3]: 49.9%

Compound: CCOC(=O)Nc1ccc2c(c1)C(NC(=S)Nc1ccc(C#N)cc1)CC(C)(C)O2 (racemic)
- EC50 [1]: 19.4 µM
- residual insulin secretion at 1 µM [2]: 80.2%
- residual insulin secretion at 10 µM [3]: 10.2%

Compound: CC(C)OC(=O)Nc1ccc2c(c1)C(NC(=O)Nc1cccc(Cl)c1)CC(C)(C)O2 (racemic)
- EC50 [1]: 12.6 µM
- residual insulin secretion at 1 µM [2]: 92%
- residual insulin secretion at 10 µM [3]: 23.7%

Compound: COC(=O)Nc1ccc2c(c1)C(NC(=S)Nc1cccc(C#N)c1)CC(C)(C)O2 (racemic)
- EC50 [1]: 4.8 µM
- residual insulin secretion at 1 µM [2]: 85.1%
- residual insulin secretion at 10 µM [3]: 29.3%

Compound: CC(C)OC(=O)Nc1ccc2c(c1)C(NC(=O)Nc1ccc(Cl)cc1)CC(C)(C)O2 (racemic)
- EC50 [1]: 46.2 µM
- residual insulin secretion at 1 µM [2]: 92.3%
- residual insulin secretion at 10 µM [3]: 48.7%

Compound: CC(C)OC(=O)Nc1ccc2c(c1)C(NC(=O)Nc1ccc(C#N)cc1)CC(C)(C)O2 (racemic)
- EC50 [1]: 17.7 µM
- residual insulin secretion at 1 µM [2]: 80.7%
- residual insulin secretion at 10 µM [3]: 14.1%

Compound: CCOC(=O)Nc1ccc2c(c1)C(NC(=S)Nc1cccc(C#N)c1)CC(C)(C)O2 (racemic)
- EC50 [1]: 12.3 µM
- residual insulin secretion at 1 µM [2]: 77.6%
- residual insulin secretion at 10 µM [3]: 14.8%

Compound: COC(=O)Nc1ccc2c(c1)C(NC(=S)Nc1ccc(C#N)cc1)CC(C)(C)O2 (racemic)
- EC50 [1]: > 30 µM
- residual insulin secretion at 1 µM [2]: 93.8%
- residual insulin secretion at 10 µM [3]: 27.8%

Compound: COC(=O)Nc1ccc2c(c1)C(NC(=O)Nc1cccc(Cl)c1)CC(C)(C)O2 (racemic)
- EC50 [1]: > 30 µM
- residual insulin secretion at 1 µM [2]: 92%
- residual insulin secretion at 10 µM [3]: 35.7%

Compound: CC(C)OC(=O)Nc1ccc2c(c1)C(NC(=S)Nc1ccc(Cl)cc1)CC(C)(C)O2 (racemic)
- EC50 [1]: 10.4 µM
- residual insulin secretion at 1 µM [2]: 81.2%
- residual insulin secretion at 10 µM [3]: 14.9%

Compound: CC(C)OC(=O)Nc1ccc2c(c1)C(NC(=S)Nc1cccc(Cl)c1)CC(C)(C)O2 (racemic)
- EC50 [1]: 11 µM
- residual insulin secretion at 1 µM [2]: 81.5%
- residual insulin secretion at 10 µM [3]: 19.3%

Compound: CC1(C)Oc2ccc(C#N)cc2C(N2CCCC2=O)C1O (racemic) [CROMAKALIM]
- residual insulin secretion at 1 µM [2]: 95.3%
- residual insulin secretion at 10 µM [3]: 94.4%

Compound: CC1=Nc2ccc(Cl)cc2S(=O)(=O)N1 [DIAZOXIDE]
- residual insulin secretion at 1 µM [2]: 91%
- residual insulin secretion at 10 µM [3]: 80.8%
